ChEMBL document CHEMBL3414437, “Synthesis of CDDO-amino acid-nitric oxide donor trihybrids as potential antitumor agents against both drug-sensitive and drug-resistant colon cancer” (J Med Chem, 2015)
Active and inactive are the calls of the source. The calls are words filed in the database; no cut-off is given here.

Legend:
[1] = Antiproliferative activity against human HCT8 cells assessed as inhibition of cell proliferation after 72 hrs by MTT assay; type: functional, cell-based; settings: HCT-8, 72 h
How it was run: (§1)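 Cells (1.0 × 10^4/well) grown overnight in DMEM with 10% FBS. Treated in triplicate with eight concentrations ([…]) of compound from DMSO stock, final DMSO <0.4%, for 72 h. MTT added for the last 4 h, formazan dissolved in DMSO, read at 570 nm. Inhibition = (Acontrol−Atreated)/Acontrol. IC50 given as mean ± SD of three independent experiments.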

[2] = Antiproliferative activity against 5-FU resistant human HCT8 cells assessed as inhibition of cell proliferation after 72 hrs by MTT assay; type: functional, cell-based; settings: HCT-8, 72 h; how it was run: as §1
HCT-8 [3] = assay: Induction of nitric oxide release in 5-FU resistant human HCT8 cells at 100 uM incubated for 150 mins by Griess assay; type: functional, cell-based
How it was run: (§2)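 Cells (1 × 10^6/well) treated in triplicate with compound at 100 µM for 150 min. Lysates mixed with Griess reagent for 10 min at 37 °C and read at 540 nm. Nitrite quantified from a sodium nitrite standard curve; 0.4% DMSO-treated cells served as background. Mean ± SD of three experiments.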

HCT-8 [4] = assay: Induction of nitric oxide release in human HCT8 cells at 100 uM incubated for 150 mins by Griess assay; type: functional, cell-based; how it was run: as §2
[5] = Antiproliferative activity against human CCD-841-CoN cells assessed as inhibition of cell proliferation after 72 hrs by MTT assay; type: cell-based; how it was run: as §1
[6] = Antiproliferative activity against human HCT8 cells assessed as inhibition of cell proliferation at 1 uM after 72 hrs by MTT assay; type: functional; settings: HCT-8, 72 h, read-out: GI
How it was run: (§3)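 Cells grown in DMEM with 10% FBS and exposed to compound at 1 µM for 72 h. Proliferation measured by MTT at 570 nm and expressed as % inhibition versus untreated cells. Mean ± SD of three independent experiments.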

[7] = Antiproliferative activity against 5-FU resistant human HCT8 cells assessed as inhibition of cell proliferation at 1 uM after 72 hrs by MTT assay; type: functional; settings: HCT-8, 72 h, read-out: GI; how it was run: as §3
CCD-841CoN = assay: Induction of nitric oxide release in human CCD-841-CoN cells at 100 uM incubated for 150 mins by Griess assay; type: functional, cell-based; how it was run: as §2

| SMILES | IC50 [1] | IC50 [2] | Activity (HCT-8 [3]) | Activity (HCT-8 [4]) | IC50 [5] | inhibition of growth at 1 µM [6] | inhibition of growth at 1 µM [7] | Activity (CCD-841CoN) |
| --- | --- | --- | --- | --- | --- | --- | --- | --- |
| CC1(C)CC[C@]2(C(=O)NCC(=O)O)CC[C@]3(C)[C@H](C(=O)C=C4[C@@]5(C)C=C(C#N)C(=O)C(C)(C)[C@@H]5CC[C@]43C)[C@@H]2C1 | 3190 nM | 2260 nM | inactive | inactive |  |  |  |  |
| CC1(C)CC[C@]2(C(=O)NCC(=O)OCCCCCCOc3no[n+]([O-])c3S(=O)(=O)c3ccccc3)CC[C@]3(C)[C@H](C(=O)C=C4[C@@]5(C)C=C(C#N)C(=O)C(C)(C)[C@@H]5CC[C@]43C)[C@@H]2C1 | 356 nM | 339 nM |  |  | 1420 nM | > 90% | > 90% |  |
| CC1(C)CC[C@]2(C(=O)NCC(=O)OCCCOc3no[n+]([O-])c3S(=O)(=O)c3ccccc3)CC[C@]3(C)[C@H](C(=O)C=C4[C@@]5(C)C=C(C#N)C(=O)C(C)(C)[C@@H]5CC[C@]43C)[C@@H]2C1 | 550 nM | 380 nM |  |  | 1720 nM | > 90% | > 90% |  |
| CC1(C)CC[C@]2(C(=O)NCCC(=O)OCC#CCOc3no[n+]([O-])c3S(=O)(=O)c3ccccc3)CC[C@]3(C)[C@H](C(=O)C=C4[C@@]5(C)C=C(C#N)C(=O)C(C)(C)[C@@H]5CC[C@]43C)[C@@H]2C1 | 379 nM | 462 nM |  |  | 1470 nM | > 90% | > 90% |  |
| CC1(C)CC[C@]2(C(=O)NCC(=O)OCCOCCOc3no[n+]([O-])c3S(=O)(=O)c3ccccc3)CC[C@]3(C)[C@H](C(=O)C=C4[C@@]5(C)C=C(C#N)C(=O)C(C)(C)[C@@H]5CC[C@]43C)[C@@H]2C1 | 872 nM | 562 nM |  |  | 3130 nM | > 90% | > 90% |  |
| O=S(=O)(c1ccccc1)c1c(OCC#CCO)no[n+]1[O-] | 33500 nM | 36600 nM |  |  |  |  |  |  |
| CC1(C)CC[C@]2(C(=O)NCC(=O)OCCCCOc3no[n+]([O-])c3S(=O)(=O)c3ccccc3)CC[C@]3(C)[C@H](C(=O)C=C4[C@@]5(C)C=C(C#N)C(=O)C(C)(C)[C@@H]5CC[C@]43C)[C@@H]2C1 | 383 nM | 315 nM |  |  | 1120 nM | > 90% | > 90% |  |
| CC1(C)CC[C@]2(C(=O)NCCCC(=O)OCC#CCOc3no[n+]([O-])c3S(=O)(=O)c3ccccc3)CC[C@]3(C)[C@H](C(=O)C=C4[C@@]5(C)C=C(C#N)C(=O)C(C)(C)[C@@H]5CC[C@]43C)[C@@H]2C1 | 504 nM | 381 nM |  |  | 1700 nM | > 90% | > 90% |  |
| CC1(C)CC[C@]2(C(=O)N3CCC[C@H]3C(=O)OCCCOc3no[n+]([O-])c3S(=O)(=O)c3ccccc3)CC[C@]3(C)[C@H](C(=O)C=C4[C@@]5(C)C=C(C#N)C(=O)C(C)(C)[C@@H]5CC[C@]43C)[C@@H]2C1 |  |  | inactive | inactive |  |  |  | inactive |
| O=c1[nH]cc(F)c(=O)[nH]1 [FLUOROURACIL] | 910 nM | 36600 nM |  |  |  |  |  |  |
| C[C@@H](NC(=O)[C@]12CCC(C)(C)C[C@H]1[C@H]1C(=O)C=C3[C@@]4(C)C=C(C#N)C(=O)C(C)(C)[C@@H]4CC[C@@]3(C)[C@]1(C)CC2)C(=O)OCC#CCOc1no[n+]([O-])c1S(=O)(=O)c1ccccc1 | 370 nM | 276 nM | Active | Active | 958 nM | > 90% | > 90% | inactive |
| CC1(C)CC[C@]2(C(=O)N3CCC[C@H]3C(=O)OCCCCCCOc3no[n+]([O-])c3S(=O)(=O)c3ccccc3)CC[C@]3(C)[C@H](C(=O)C=C4[C@@]5(C)C=C(C#N)C(=O)C(C)(C)[C@@H]5CC[C@]43C)[C@@H]2C1 |  |  | inactive | inactive |  |  |  | inactive |
| CC1(C)CC[C@]2(C(=O)N3CCC[C@H]3C(=O)OCCCCOc3no[n+]([O-])c3S(=O)(=O)c3ccccc3)CC[C@]3(C)[C@H](C(=O)C=C4[C@@]5(C)C=C(C#N)C(=O)C(C)(C)[C@@H]5CC[C@]43C)[C@@H]2C1 |  |  | inactive | inactive |  |  |  | inactive |
| CC1(C)CC[C@]2(C(=O)N3CCC[C@H]3C(=O)OCC#CCOc3no[n+]([O-])c3S(=O)(=O)c3ccccc3)CC[C@]3(C)[C@H](C(=O)C=C4[C@@]5(C)C=C(C#N)C(=O)C(C)(C)[C@@H]5CC[C@]43C)[C@@H]2C1 | 441 nM | 343 nM |  |  | 1420 nM | > 90% | > 90% |  |
